GPR7 antagonist = human neuropeptides B/W receptor 1 antagonism; GPR7-expressing cells, fluorescence antagonist assay; inhibition, % at 4.4 µM; AID 1861; hit rate 1.1% among 290,000; P48145; in the data active = inhibition above about 16%, passing the limit was not always enough;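 also: cells stimulated with the agonist NPW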
Target sequence (P48145 whole entry, looked up): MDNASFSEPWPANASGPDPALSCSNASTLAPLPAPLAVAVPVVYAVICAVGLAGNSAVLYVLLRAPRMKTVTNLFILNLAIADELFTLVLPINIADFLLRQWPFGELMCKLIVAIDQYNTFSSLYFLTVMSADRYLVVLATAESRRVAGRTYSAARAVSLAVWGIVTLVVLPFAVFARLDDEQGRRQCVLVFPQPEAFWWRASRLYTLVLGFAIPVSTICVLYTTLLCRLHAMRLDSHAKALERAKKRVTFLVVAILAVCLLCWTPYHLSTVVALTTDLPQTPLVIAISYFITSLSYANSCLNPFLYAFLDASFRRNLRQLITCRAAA
TAAR1 antagonist = antagonists of human TAAR1. Q96RJ0. CHO RD-HGA16 TAAR1, Fluo-8 calcium fluorescence, antagonist. hit rate 1.5% among 360,000. inhibition, % at 3 µM;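 active = inhibition above a per-plate cutoff, the mean inhibition of test compounds on that plate plus 3 SD, cut at about 49% in these data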
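System: CHO RD-HGA16 cells bearing hTAAR1. Reagent: EC80 β-phenethylamine stimulus. Schedule: seeding 17-24 h prior, 75-min 37 °C, 30-min RT dye loading. Signal: Fluo-8 intracellular calcium dye fluorescence, real-time kinetic reads. Read-out: % inhibition from peak post-agonist over basal fluorescence ratio. Benchmarks: vehicle wells and EC80 agonist wells. Replicates: n of 1.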
CHO parental Ca = counter-screen: ATP calcium response change in parental CHO cells; parental CHO-K1, ATP-induced calcium, Fluo-8 fluorescence; inhibition, % at 5.6 µM; hit rate 0.63% among 330,000; AID 463079;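 active = inhibition above that plate's mean sample inhibition plus 3 SD, cut at about 26% in these data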
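Material – parental CHO cells · Reagent – ATP stimulus · Compound – single nominal dose of 5.6 µM per compound · Detection – Fluo-8 fluorescence · Read-out basis – percent inhibition of calcium signal · Controls – ATP-challenged DMSO wells low, unchallenged DMSO wells high · Repeats – no replicates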
OX1R antag-1 = antagonists of human orexin 1 receptor | CHO/OX1R cells, Fluo-8 calcium fluorescence, orexin A | inhibition, % at 5 µM | hit rate 0.43% among 330,000 | AID 434989;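 active = inhibition above its plate's threshold, mean inhibition of all tested compounds on the plate plus 3 SD, cut at about 37% in these data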
Target sequence (O43613 whole entry, looked up): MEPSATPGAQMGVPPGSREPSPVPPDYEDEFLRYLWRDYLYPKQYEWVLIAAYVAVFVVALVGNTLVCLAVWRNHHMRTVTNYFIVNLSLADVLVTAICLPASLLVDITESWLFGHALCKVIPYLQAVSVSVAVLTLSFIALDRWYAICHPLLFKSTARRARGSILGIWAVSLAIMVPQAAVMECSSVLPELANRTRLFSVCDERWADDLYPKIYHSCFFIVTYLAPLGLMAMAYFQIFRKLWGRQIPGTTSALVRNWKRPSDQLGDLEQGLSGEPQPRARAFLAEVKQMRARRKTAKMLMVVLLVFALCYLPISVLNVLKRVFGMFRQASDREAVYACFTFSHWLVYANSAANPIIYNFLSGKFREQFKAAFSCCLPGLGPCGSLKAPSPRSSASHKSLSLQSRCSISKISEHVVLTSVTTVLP
TAAR1 agonist = agonists of human TAAR1 | activation, % at 3 µM | CHO RD-HGA16 TAAR1, Fluo-8 calcium fluorescence; vehicle wells 0%, saturating PEA agonist 100% | hit rate 0.99% among 360,000 | Q96RJ0;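 active = activation above the mean activation of all test compounds in the run plus 3 SD, cut at about 38% in these data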
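System: CHO-derived RD-HGA16 cells with stable Gα16 and human TAAR1. Times: 17-24 h plating, Fluo-8 75 min 37 °C, 30 min RT. Measured by: calcium-sensitive Fluo-8 signal, excitation 470-495, emission 515-575 nm. Read-out basis: % activation relative to PEA EC100 response. Control set: DMSO and PEA EC100. Repeats: no replicates (n 1).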
OX1R antag-2 = antagonists of human orexin 1 receptor (OX1R); O43613; OX1R-expressing cells, FRET antagonist read-out; inhibition, % at 6.6 µM; hit rate 1.8% among 330,000; AID 485270; in the data active = inhibition mostly above about 38%, no sharp cut-off; inactive = mostly below about 40%
TAAR1 nonsel count = counter-screen for TAAR1 antagonists: nonselective antagonists | counterscreen cell line, calcium fluorescence, antagonist mode | AID 651780 | shares compounds with TAAR1 antagonist | inhibition, % at 3 µM | hit rate 77% among 2,400; in the data active = inhibition above about 22%;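 also: CHO-Ga16 host cells stimulated with ATP at an EC80 level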
TAAR1 antag conf = human TAAR1 antagonism, confirmed. shares compounds with TAAR1 antagonist. TAAR1-expressing cells, fluorescence antagonist read-out. inhibition, % at 3 µM. hit rate 40% among 2,400. AID 651785; in the data active = inhibition above about 49%;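 also: CHO-Ga16 host cells challenged with agonist PEA near its EC80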
Ga16 nonsel ag = nonselective Ga16 agonist in TAAR1 antagonist counter-screen. shares compounds with TAAR1 antagonist. Ga16-expressing cells, calcium fluorescence, agonist counterscreen. activation, % at 3 µM. hit rate 18% among 2,400. AID 651953; in the data active = activation above about 12%
TAAR1 ag counter = TAAR1 agonism, antagonist counter-screen; shares compounds with TAAR1 antagonist; hTAAR1 cell line, fluorescence activation, agonist mode; activation, % at 3 µM; hit rate 2% among 2,400; AID 651955; in the data active = activation above about 37%;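 also: CHO cells stably expressing TAAR1 with calcium dye readout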
Hits are given with their value; i = inactive; nt = no result shown. The list is not random: actives were taken first. Their share in the collection is about 4.6%.

SMILES	GPR7 antagonist	TAAR1 antagonist	CHO parental Ca	OX1R antag-1	TAAR1 agonist	OX1R antag-2	TAAR1 nonsel count	TAAR1 antag conf	Ga16 nonsel ag	TAAR1 ag counter
CCOc1ccc(CCNC(=O)CN(C)S(=O)(=O)c2cccc3nsnc23)cc1OCC	i	i	i	i	i	i	nt	nt	nt	nt
O=C(NCc1ccccc1)C(c1ccc(C(F)(F)F)cc1)n1c(=O)c(-c2cc3ccccc3[nH]2)nc2ccccc21 (configuration not stated)	nt	i	nt	nt	i	nt	nt	nt	nt	nt
Cc1ccc(C)c(-c2cc(C(=O)Nc3cccnc3)c3ccccc3n2)c1	i	61	i	i	i	i	25	49	13	i
COc1cc(/C=N/NC(=O)c2cc(-c3cccc(OC(C)C)c3)nc3ccccc23)ccc1O	nt	54	i	i	i	i	i	i	i	i
CC(=NO)C1CCC2C3CCC4CC(=NO)CCC4(C)C3C(C)(O)CC12C (configuration not stated)	nt	77	nt	nt	i	nt	29	52	17	i
COC(=O)c1ccccc1NC(=O)COC(=O)/C=C/c1cccs1	nt	60	i	i	i	i	i	i	i	i
CC(C)CCSc1cc(NCCO)c([N+](=O)[O-])c2nonc12	i	i	i	i	i	i	nt	nt	nt	nt
CC(C)(C)c1ccc(SC2=C[C@@]3(O)CC[C@@H](O)[C@@](Sc4ccc(C(C)(C)C)cc4)(C2=O)[C@H]3O)cc1	nt	73	nt	nt	i	nt	33	i	i	i
CCN(CC)C(=O)c1ccccc1NC(=O)c1ccccc1	i	i	i	i	i	i	nt	nt	nt	nt
CC1CCCN(c2cccc3c2S(=O)(=O)N(Cc2cccc(Cl)c2)[C@@H](C)[C@H](c2ccccc2)O3)C1 (some centres not stated)	nt	i	nt	nt	i	nt	nt	nt	nt	nt
CSc1ccc(OC2(C)CCN(Cc3ccc(-c4ccccn4)cc3)C2)cc1 (configuration not stated)	nt	i	nt	nt	i	nt	nt	nt	nt	nt
COc1cccc(N2CCN(C(=O)C3CCCN(c4ncnc5c4nc4n5CCCCC4)C3)CC2)c1 (configuration not stated)	i	55	i	i	i	i	34	49	12	i
COc1ccccc1N1CCN(C(=O)c2sc3nc(C)nc(N4CCN(c5ccccn5)CC4)c3c2C)CC1	i	54.8	i	i	i	i	i	i	i	i
Cc1ccc(NC(=O)c2cc(C(C)(C)C)nn2Cc2ccccc2)cc1	i	61	i	i	i	i	24	i	i	i
CCN(CC)C(=O)c1cccc(-c2csc(C(C)(O)c3ccccc3)n2)c1 (configuration not stated)	nt	i	nt	nt	i	nt	nt	nt	nt	nt
CCCN(C(=O)CCc1cn(CCC)c2ccccc12)c1ccc(Oc2cccnc2)cc1	nt	i	nt	nt	i	nt	nt	nt	nt	nt
CC(C)(C)OC(=O)N1CCc2onc(-c3ccc(Br)cc3)c2C1=O	nt	i	nt	nt	i	nt	nt	nt	nt	nt
O=C(COC(=O)/C=C/c1ccccc1)Nc1nnc(-c2ccccc2)o1	nt	i	i	i	i	i	nt	nt	nt	nt
CCC(C)c1ccc(NC(=O)COc2c(F)c(F)c(C(F)(F)F)c(F)c2F)cc1 (configuration not stated)	i	51	i	i	i	i	i	i	i	i
COc1ccccc1NC(=O)c1ccc(NC(=O)COC(=O)C2(C)CC2(Cl)Cl)cc1 (configuration not stated)	i	63	i	i	i	i	29	61	i	i
CCn1c2c(n(C(C)=O)c1=O)C=C(C(=O)N1CCCC1)C(C)C(c1ccccc1)=C2 (configuration not stated)	nt	i	nt	nt	i	nt	nt	nt	nt	nt
N#Cc1nc(COc2ccccc2)oc1N1CCCC1	i	i	i	i	i	i	nt	nt	nt	nt
CC1CCCN(S(=O)(=O)c2cc(C(=O)NCc3ccco3)ccc2Cl)C1 (configuration not stated)	nt	i	i	i	i	i	nt	nt	nt	nt
Cc1ccc(CNC(=O)Cn2nnc(C(=O)Nc3cccc(C)c3C)c2N)cc1	i	i	i	i	i	i	nt	nt	nt	nt
CCOc1ccc(NC(=O)CN(C)C(=O)c2cc(-c3ccncc3)nc3ccccc23)cc1OCC	nt	67	i	i	i	i	30	i	i	i
SMILES	GPR7 antagonist	TAAR1 antagonist	CHO parental Ca	OX1R antag-1	TAAR1 agonist	OX1R antag-2	TAAR1 nonsel count	TAAR1 antag conf	Ga16 nonsel ag	TAAR1 ag counter
C=CCNc1nc(N)c(C(=C(C#N)C#N)c2ccc(Br)cc2)s1	i	68	i	i	i	i	27	62	i	i
S=C(NCc1ccccc1)N1CCn2cccc2C1c1cccnc1 (configuration not stated)	i	i	nt	nt	i	nt	nt	nt	nt	nt
CSc1sccc1/C=C(/C#N)C(=O)c1ccco1	i	50	i	i	i	i	33	57	i	i
COC(=O)c1ccc(S(=O)(=O)N(Cc2ccccc2)Cc2ccccc2)n1C	i	102	i	i	i	i	i	i	i	i
CCN(CC)C(=O)c1cccc(-c2csc(C(C)(O)c3ccc(OC)cc3)n2)c1 (configuration not stated)	nt	86	nt	nt	i	nt	40	60	15	i
CCOC(=O)c1c(C)[nH]c(C(=O)N/N=C/c2cccc(OC)c2)c1C	i	55	i	i	i	i	i	i	i	i
CCCCOc1ccc(CNn2c(C)nc3ccccc3c2=O)cc1	i	59	i	i	i	i	29	i	i	i
O=C(CSc1ccc(Cl)cc1)N1CCN(c2ccc(Cl)cc2[N+](=O)[O-])CC1	i	67.2	i	i	i	i	25.2	i	i	i
O=C(Nc1cccc(-c2nc3ccccc3o2)c1)c1cccnc1	i	67	i	i	i	65	23	i	i	i
Cc1ccc(C(=O)Nc2cccc(N3C(=O)C4CCC(C)CC4C3=O)c2)cc1 (configuration not stated)	i	71.3	i	i	i	i	31.0	50.3	i	i
CCc1nc2c(OCc3cccc(Cl)c3)cccn2c1N(C)C(=O)CC(C)C	nt	i	nt	nt	i	nt	nt	nt	nt	nt
O=C(Cc1ccccc1F)Nc1nc(-c2ccc(F)c(F)c2)cs1	i	68	i	i	i	i	24	50	i	i
COc1cc(OC)c(N(C)S(=O)(=O)c2cccc(C(=O)Nc3nccs3)c2)cc1Cl	nt	63	i	i	i	i	28	i	i	i
CCOc1cc(C2/C(=C(/O)c3ccc(OC(C)C)cc3)C(=O)C(=O)N2CCCOC)ccc1O (configuration not stated)	i	i	i	i	i	i	nt	nt	nt	nt
